Calls of active or inactive are those of the source. The rule behind the calls is not given here.

This passage reports inhibition and Activity results from ChEMBL document CHEMBL4834474, “Terphenyl-Based Small-Molecule Inhibitors of Programmed Cell Death-1/Programmed Death-Ligand 1 Protein-Protein Interaction” (J Med Chem, 2021).

For data set [1], the target named is T1, Programmed cell death protein 1/Programmed cell death 1 ligand 1 (Homo sapiens) (UniProt Q15116+Q9NZQ7). Briefly: Inhibition of PD-1/PD-L1 interaction in human Jurkat cells cocultured with CHO cells expressing PD-Ll/TCRAct assessed as activation of effector Jurkat cells at 0.01 to 100 uM incubated for 6 hrs by luciferase reporter gene based immune checkpoint blockade cell-based assay. The note with it: dose 0.01-100 µM. Put shortly:
(§1)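 CHO/TCRAct/PD-L1, CHO/TCRAct or CHO-K1 cells seeded at 10,000/well. Next day overlaid with Jurkat-ECs (20,000/well) plus compound dilutions, DMSO held at 0.1%. Incubated 6 h at 37 °C, 5% CO2; luciferase reagent added for 20 min at room temperature; luminescence read. Fold induction over DMSO-treated cells; mean ± SD, 3–5 experiments; EC50 by Hill fit.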

For data set [2], the target named is Programmed cell death 1 ligand 1 (Homo sapiens) (UniProt Q9NZQ7). Briefly: Binding affinity to human PD-L1 assessed as induction of protein dimerization by 1H NMR method.
Programmed cell death 1 ligand 1 (Homo sapiens), sequence (Q9NZQ7 whole entry): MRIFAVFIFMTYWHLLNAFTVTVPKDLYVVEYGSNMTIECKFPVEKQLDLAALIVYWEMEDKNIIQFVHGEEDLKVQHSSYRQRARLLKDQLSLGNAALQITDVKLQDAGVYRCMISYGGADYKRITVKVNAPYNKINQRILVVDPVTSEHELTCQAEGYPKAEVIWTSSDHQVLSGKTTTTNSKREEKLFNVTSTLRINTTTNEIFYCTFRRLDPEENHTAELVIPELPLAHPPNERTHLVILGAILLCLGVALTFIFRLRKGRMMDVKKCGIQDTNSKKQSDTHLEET
Another data set has as its system Jurkat. In words: Cytotoxicity against human Jurkat effector cells at 10 uM after 48 hrs. In kind it is cell-based. Put shortly:
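Jurkat-ECs (PD-1, NFAT-RE luciferase) exposed to increasing compound concentrations, DMSO constant at 0.1%. After 48 h, tetrazolium redox dye added for a further 2 h at 37 °C, 5% CO2. Absorbance at 590 nm, 750 nm reference. Survival relative to DMSO controls; mean ± SD of three independent experiments; EC50 from dose–response curve.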

The target of data set [3] is T1, Programmed cell death protein 1/Programmed cell death 1 ligand 1 (Homo sapiens). Briefly: Inhibition of PD-1/PD-L1 interaction in human Jurkat cells cocultured with CHO cells expressing TCRAct assessed as activation of effector Jurkat cells incubated for 6 hrs by luciferase reporter gene based immune checkpoint blockade cell-based assay. The method in brief:
as §1
A general note: In a reporter assay the amount or activity of a reporter protein is the signal.

The target is the same in data set [4]. Briefly: Inhibition of PD-1/PD-L1 interaction in human PBMCs cocultured with CHO cells expressing PD-L1/TCRAct assessed as increase in IL-10 expression at 0.1 to 2.5 uM incubated for 48 hrs by TCA. In kind it is cell-based. The note with it: PBMC, dose 0.1-2.5 µM. The method in brief:
(§2)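 Culture supernatants taken from 48 h cocultures of PBMCs with CHO/TCRAct/PD-L1 cells (compound 0.1, 0.5, 2.5 μM). IL-2, IL-6, IL-10, IFN-γ, TNFα quantified by cytometric bead array against standard curves. Per donor, normalized to untreated PBMC plus CHO/TCRAct coculture. Mean ± SEM of four donors; one-way ANOVA, Fisher post hoc.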

Data set [5] has the same target. Briefly: Inhibition of PD-1/PD-L1 interaction in human PBMCs cocultured with CHO cells expressing PD-L1/TCRAct assessed as increase in PD-1 receptor expression on CD4+ T cells at 0.1 to 2.5 uM incubated for 48 hrs by flow cytometry. The note with it: PBMC, dose 0.1-2.5 µM. The format is cell-based. Put shortly: (§3)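 PBMCs isolated by density gradient from healthy donor blood (citrate dextrose anticoagulant). 3 × 10^5 cells added to preseeded CHO/TCRAct/PD-L1 cells with compound at 0.1, 0.5 or 2.5 μM, 0.1% DMSO as control. Cocultured 48 h at 37 °C, 5% CO2. Detached cells stained 20 min at RT for CD4, CD8, CD69, CD25, HLA-DR, PD-1; flow cytometry. Four donors; one-way ANOVA with Fisher post hoc.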
A general note: Flow cytometry measures light scatter and fluorescence of single cells or particles in a stream.

The target is the same in data set [6]. In words: Inhibition of PD-1/PD-L1 interaction in human PBMCs cocultured with in CHO cells expressing PD-L1/TCRAct assessed as increase in HLA-DR expression on CD8+ T cells at 0.1 to 2.5 uM incubated for 48 hrs by flow cytometry. The format is cell-based. Particulars: PBMC, dose 0.1-2.5 µM. Put shortly:
as §3

Data set [7] shares this target. Briefly: Inhibition of PD-1/PD-L1 interaction in human PBMCs cocultured with CHO cells expressing PD-L1/TCRAct assessed as increase in PD-1 receptor expression on CD8+ T cells at 0.1 to 2.5 uM incubated for 48 hrs by flow cytometry. The format is cell-based. The note with it: PBMC, dose 0.1-2.5 µM. Put shortly: as §3
Data set [8] shares this target. Briefly: Inhibition of PD-1/PD-L1 interaction in human PBMCs cocultured with CHO cells expressing PD-L1/TCRAct assessed as increase in INFgamma expression at 0.1 to 2.5 uM incubated for 48 hrs by TCA. The format is cell-based. The note with it: PBMC, dose 0.1-2.5 µM. Put shortly:
as §2

The target is the same in data set [9]. In words: Inhibition of PD-1/PD-L1 interaction in human PBMCs cocultured with CHO cells expressing PD-L1/TCRAct assessed as increase in IL-6 expression at 0.1 to 2.5 uM incubated for 48 hrs by TCA. In kind it is cell-based. Particulars: PBMC, dose 0.1-2.5 µM. Put shortly:
as §2

Data set [10] shares this target. In words: Inhibition of PD-1/PD-L1 interaction in human PBMCs cocultured with CHO cells expressing PD-L1/TCRAct assessed as increase in IL-2 expression at 0.1 to 2.5 uM incubated for 48 hrs by TCA. The format is cell-based. The note with it: PBMC, dose 0.1-2.5 µM. Put shortly: as §2
The target in data set [11] is Programmed cell death 1 ligand 1 (Mus musculus) (UniProt Q9EP73). Briefly: Binding affinity to mouse PD-L1 assessed as induction of protein dimerization by 1H NMR method.
Programmed cell death 1 ligand 1 (Mus musculus), sequence (Q9EP73 whole entry): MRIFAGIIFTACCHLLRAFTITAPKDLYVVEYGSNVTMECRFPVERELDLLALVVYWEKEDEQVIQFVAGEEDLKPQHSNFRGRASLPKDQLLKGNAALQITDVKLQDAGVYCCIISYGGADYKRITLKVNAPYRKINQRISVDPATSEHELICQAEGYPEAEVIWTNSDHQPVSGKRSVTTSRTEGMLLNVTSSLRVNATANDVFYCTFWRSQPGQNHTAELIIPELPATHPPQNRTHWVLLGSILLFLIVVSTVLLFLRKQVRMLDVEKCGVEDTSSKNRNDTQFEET
Data set [12] deals with T1, Programmed cell death protein 1/Programmed cell death 1 ligand 1 (Homo sapiens). Briefly: Inhibition of PD-1/PD-L1 interaction in human PBMCs cocultured with CHO cells expressing PD-L1/TCRAct assessed as increase in TNFalpha expression at 0.1 to 2.5 uM incubated for 48 hrs by TCA. The format is cell-based. Particulars: PBMC, dose 0.1-2.5 µM. The method in brief: as §2

For data set [13] the target is unchanged. Briefly: Inhibition of PD-1/PD-L1 interaction in human PBMCs cocultured with CHO cells expressing PD-L1/TCRAct assessed as increase in CD25 expression on CD8+ T cells at 0.1 to 2.5 uM incubated for 48 hrs by flow cytometry. In kind it is cell-based. Particulars: PBMC, dose 0.1-2.5 µM. The method in brief: as §3
Data set [14] has the same target. Briefly: Inhibition of PD-1/PD-L1 interaction in human PBMCs cocultured with CHO cells expressing PD-L1/TCRAct assessed as increase in HLA-DR expression on CD4+ T cells at 0.1 to 2.5 uM incubated for 48 hrs by flow cytometry. The note with it: PBMC, dose 0.1-2.5 µM. The format is cell-based. Put shortly:
as §3

Data set [15] shares this target. In words: Inhibition of PD-1/PD-L1 interaction in human PBMCs cocultured with CHO cells expressing PD-L1/TCRAct assessed as increase in CD25 expression on CD4+ T cells at 0.1 to 2.5 uM incubated for 48 hrs by flow cytometry. The format is cell-based. The note with it: PBMC, dose 0.1-2.5 µM. Put shortly:
as §3

Turning to `COc1cc(-c2cccc(-c3ccc4c(c3)OCCO4)c2Cl)ccc1CNCCNC(C)=O`, the inhibition result in [1] was “Active”. Further, the outcome in [2] was Active. Further, the Activity entry with Jurkat was “Non-Toxic”. Moreover, the inhibition result in [3] was “inactive”.

In the case of `COc1cc(-c2cccc(-c3ccc4c(c3)OCCO4)c2Cl)ccc1CNC(CO)(CO)CO`, the inhibition result in data set [4], in [1], in data set [5], in data set [6], in [7] and in [8] was “Active” in each case. For the same molecule, the inhibition result in data set [9], in [10], in data set [12], in data set [13], in data set [14] and in data set [15] was “Active” throughout. In addition, the outcome in data set [2] was Active. For the same molecule, the Activity result in the data set on Jurkat was “Non-Toxic”. Further, in [11], the outcome was inactive. In [3], the inhibition entry is “inactive”.

With `CC(=O)NCCNCc1ccc(-c2cccc(-c3ccc4c(c3)OCCO4)c2Cl)cc1OCC#N`, the outcome in data set [2] was Active.

For `COc1cc(-c2cccc(-c3ccc4c(c3)OCCO4)c2Cl)ccc1CNCCNC(N)=O`, the inhibition result in data set [1], in [5] and in [7] was “Active” in each case. Also, the inhibition result in [6], in [13], in data set [3], in data set [14] and in data set [15] was “inactive” throughout. The Activity entry in the data set on Jurkat is on record as “Non-Toxic”.

For the molecule `COc1cc(-c2cccc(-c3ccc4c(c3)OCCO4)c2Cl)ccc1CNC(CO)CO`, in [1], the inhibition result was “Active”. Further, in the data set on Jurkat, the Activity result is recorded as “Non-Toxic”. Moreover, the inhibition entry in data set [3] is “inactive”.

As to `COc1cc(-c2cccc(-c3ccc4c(c3)OCCO4)c2Cl)ccc1CNCCNS(C)(=O)=O`, the inhibition entry in data set [1] is “Active”. Also, the Activity entry in the data set with Jurkat was “Non-Toxic”. In data set [3], the inhibition result was “inactive”.

Regarding `COc1cc(-c2cccc(-c3ccc4c(c3)OCCO4)c2Cl)ccc1CNCCNC(=O)CN`, the inhibition entry in [1] was “Active”. Also, the Activity result in the data set on Jurkat is reported as “Non-Toxic”. Also, in data set [3], the inhibition entry was “inactive”.
